According to the EternaBench riboswitch data:

Test system: MS2 coat protein
Test: apparent Kd, MS2 coat protein; higher = weaker binding; RNA-MaP array; FMN 200 µM where present
Outline: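 The titrant was SNAP-549-labelled MS2 coat protein, run from 0.7 or 1.5 nM in doubling steps to 3 µM. It was applied to designs transcribed by stalled E. coli RNA polymerase on Illumina sequencing-chip clusters, without ligand first and then with constant ligand, in 100 mM Tris-HCl pH 7.5, 80 mM KCl, 4 mM MgCl2, BSA, DTT, yeast tRNA and Tween-20. The apparent Kd is the median of filtered per-cluster binding-curve fits, with green signal normalised to red-channel RNA signal and control-cluster median Fmax.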

[1] = designed as: OFF switch for flavin mononucleotide, no ligand
[2] = ligand present: flavin mononucleotide, designed as: OFF switch for flavin mononucleotide
[3] = designed as: ON switch for flavin mononucleotide, no ligand
[4] = ligand present: flavin mononucleotide, designed as: ON switch for flavin mononucleotide

Sequence | apparent Kd [1] [nM] | apparent Kd [2] [nM] | apparent Kd [3] [nM] | apparent Kd [4] [nM]
ACGCUUUGGGAGAAGGUACGUGAAGUAUUAUCCACAUGAGGAUCACCCAUGUAAGGAUAUCCCGGCGUGAAAUAGGCUACAGCA | 4.77 | 11.3 | – | –
UAUUAUGUUCGAGGAUAUCCGCGAUGCCGACCAGGAGAAGGCGAACAUGAGGAUCACCCAUGUUAUAGAUGACCGGUUACCAAA | 23.8 | 41.2 | – | –
AAGUUGUCAGGAUAUCGUUAAUUUAGUUGUUUGUAUUAGUUCGAGAAGGGACAUGAGGAUCACCCAUGUUUGCA | 26.4 | 34 | – | –
UCAUGAUAUGUAGGAUAUCACUUUAAUUGAUUAAUAUAUGAAUAUAGAAUUUGAGAAGGACAUUUACAUGAGGAUCACCCAUGU | 12.9 | 9.67 | – | –
CCAGAUAUGUGAGGAUAUAGAGUGGAAUACACUCUAGAAGGUAUGUGAAAACAUGAGGAUCACCCAUGUCAUUGAUUAUCUGGA | – | – | 26 | 27.5
GAGCGAAAGCUCAAUGUCGAUAGCAGAAGGACAUGUAAAUACAUGAAAACAUGAGGAUCACCCAUGUAGGAUAUGCUAUCGACU | 5.46 | 12.7 | – | –
CAGUGCAAUGUAGGAUAUGCUCAGGAAUACUGAGCAGAAGGACAUGAGGAUCACCCAUGUACUAUGAAAGAUAAUAAAGCACUG | 13.5 | 18.2 | – | –
CCUCCCUGAGGAUAUCCACCCUCAUACAUGAGGAUCACCCAUGUUCAUCCCUGAGUACCCGGAGAAGGCAGAUUUC | 168 | 148 | – | –
CACGGAAACGUGAAACGUAGCAUACGAGAAGGCUGAUCCACGACAUGAGGAUCACCCAUGUAGUUAGAGGAUAUUGGAUGCUAC | – | – | 57.7 | 12.2
AGGAGAAAUGUAGGAUAUGGGCGGGUAUAUGGGCAAAGCGCAUAUACCCGCCCAGAAGGACAUGAGGAUCACCCAUGUUUCCCU | 12.2 | 13.3 | – | –
UAGAAUCGAGGAUAUACAUGAGGAUCACCCAUGUGUUGCCGCAUGAUGUGAUCGUCAGGUAGAAGGCGAUUAUA | 25.4 | 18.7 | – | –
GAUCAACAUGAGGAUCACCCAUGUGAGGAUAUGAUACUAUGUACUUCGGUACAUAGUAUCAGAAGGCAUUAGGA | 51.8 | 39.6 | – | –
GGUUGACAAAGUCAACCUUAACGAACAUGAGGAUCACCCAUGUAGGAUAUGCUACUCAAAGAGUAGCAGAAGGACAUGUGUCUU | 30 | 169 | – | –
CAUUGCGGAGGAUAUAGGCCGUAAUACAUGAGGAUCACCCAUGUGCCGCUGUAUAAUUCCCUAGAAGGUUGCCAUC | 15.4 | 15.7 | – | –
AGUAAGCUUGAGAAGGUGAAGUGGAAACAUGAGGAUCACCCAUGUAUUAGGAAGCCUGGUUUUGUCAAGGAUAUCGGGUUUACA | – | – | 12.2 | 12.6
CCCUCAACAUGAGGAUCACCCAUGUAGGAUAUCGCUAUUGUAAUCAUGAAACAUGAUUACAAUAGCGAGAAGGACAUAUGUAAA | 27.4 | 140 | – | –
AGGCACAUCGGAGGAUAUCAUGUAAAUACAUGAGGAUCACCCAUGUCGAUGGAGACAUCGGAGAUUGAGAAGGCCGAUGUACCG | – | – | 175 | 8.44
UCUUCACAUGAGGAUCACCCAUGUGAGGAUAUGGAUUCGCUGGCCGUAGCCAGUGGAUCCAGAAGGCGCAUGAU | 23.8 | 25 | – | –
UUCAUCAAUGAAGGAUAUCUAUGUCCAACAUGAGGAUCACCCAUGUUGAGGAUCACCUAUGUGUAGGAGAAGGUCAAUAUAACU | – | – | 8.56 | 8.54
CAGCUGAAUGUGAGGAUAUGUCUAGCCUCGGCUAGACAGAAGGCACAUGAGGAUCACCCAUGUCUCAACAGCUG | 38.8 | 675 | – | –
GACUGACGAGGAUAUACAUGAGGAUCACCCAUGUAAGAUCAGCGACUUCGGUCGCAAUGUAGAAGGCGUCAGUC | 28.2 | 326 | – | –
CUUGCGCGCUCGCCACUUUUCCCACAUGAGGAUCACCCAUGUCAGGAUAUACGUACCGAAAUGGCGUAGAAGGGACACGGGUUA | 166 | 131 | – | –
UAGAUGUGAGGAUAUGGUAAAGAUAGAAUGAUGAAAGAACUCCAGAAGGCACAUGAGGAUCACCCAUGUAGAUG | 26.9 | 55 | – | –
UCGCUGCGAGGAUAUACGUUUGCGCGCUUUCGUUUGCGCGUACAUGAGGAUCACCCAUGUAGAAGGCGCGCUGC | 15.5 | 15.5 | – | –
AACGAGCAAGAUUAUUAUGAAUAAACAUGAGGAUCACCCAUGUAGGAUAUGCAGUGGAAUACACUGCAGAAGGACAUAAGCUCG | 7.2 | 19 | – | –
GUGGCUAGUGCAGGAUAUUGGCGCGUGUAGUGUCGAGAAGGGCACAUGAGGAUCACCCAUGUGAUCAAUCACUGCUAAGGUCGC | 6.98 | 7.69 | – | –
AUACUCAUGUAAGGAUAUGCAGCCGUCUCGGCUGCAGAAGGUACUAUAAUACAUGAGGAUCACCCAUGUCUCUCGCAUUGCGAG | – | – | 562 | 93.7
CCGGAAGGUUAGGAUAUGCUUCCACAUAUCUAAGCAGAAGGAACCACAUGAGGAUCACCCAUGUUUAUGGGCCG | 262 | 261 | – | –

Sequence | apparent Kd [1] [nM] | apparent Kd [2] [nM] | apparent Kd [3] [nM] | apparent Kd [4] [nM]
CAAAGUUGGUAAGGAUAUCCCACAUUAUUCUGACCCGUGCAAGCUACAUGAGGAUCACCCAUGUGGGAGAAGGUGCGUUAAAGC | 372 | 219 | – | –
AAGUAGGUAGGAUAUACAUGGAUAUACAUUCAUGUGGACCUACAUGAGGAUCACCCAUGUAGAAGGACCUACUA | 36.9 | 79.1 | – | –
GCUGCCGCUGCAGGAUAUCAGCACGUGUAGUGCUGAGAAGGGCACAUGAGGAUCACCCAUGUGAUCAAUUAAUAAGCGUGCAGC | 6.86 | 16.5 | – | –
AAGAACUUAGGAUAUACAUGAGGAUCACCCAUGUAGCUUCACUUGGGCCUGAGCCCGUGUAGAAGGAAGAAAAU | 87.9 | 59 | – | –
UUGGACCUCGUAGGAUAUGUAGGAUAUUCCUACAUGAGGAUCACCCAUGUUGACAUGGAAGAAGGACAGAAGGACGAUGUCCAU | – | – | 311 | 5.32
GUAACAUGAGGAUCACCCAUGUCGUGCUAGAUGAGUUCUAGUGAGGAUAUACAUGGUAAAUAACUGUAGAAGGUGCUGGGUACA | – | – | 192 | 229
UUUUAACAUGAGGAUCACCCAUGUGAGGAUAUCGAAAUUUAUAUUUAUAUUAAUUAAACGAGAAGGCACAUUUU | 90.9 | 110 | – | –
AGUGUCAUCGAGAAGGCCUCAACAUGAGGAUCACCCAUGUUGCCAAAAGGGAGGAUAUCGAUGAUACAGCUACGUUUCGUAGCA | – | – | 4.15 | 4.34
UAAUAAUUAUGAGGAUAUAUACAACAUGAGGAUCACCCAUGUACCCAUGUAGUAGAAGGCAUAUUUUUAGUUAAUAACACAACU | – | – | 71.3 | 30
UGGUGACGUGUAGGAUAUGGAGGUGGGUUUUGGCCAGAAGGACAUGAGGAUCACCCAUGUGGUAGAGGGUUGGCGGCGGCCCGU | 16.9 | 15.1 | – | –
GGAUAGGACAGAGGAUAUACGUGCUAGAGAUACUAGCAAAAUUUCCUCACAUGAGGAUCACCCAUGUAGAAGGCUGUCCUAGCG | 15.7 | 376 | – | –
GUCUUCCUAGGAUAUACAUGAGGAUCACCCAUGUACAGUUUCGUCUAGGGAUACUCGCGUAGAAGGAGGUGGAU | 20.8 | 26.5 | – | –
CGAUAUAUGAAGGGCGAAAGCCCACAUGAGGAUCACCCAUGUAGAAGGCGGGCCGCAACGCGGCCCGAGGAUAUAUAGUAUACA | 8.05 | 8.84 | – | –
GGGUACAUCGGAGGAUAUCAUGUAAAUACAUGAGGAUCACCCAUGUCGAUGGAGACAUCGGAGAUUGAGAAGGCGGAUGUACCG | – | – | 309 | 23.1
AAAUAAAGGACUAAGGAUAUAUCACAUGAAACAUGAGGAUCACCCAUGUAAUAAUACAAAGGGUGAUAGAAGGUAGUCCACAAACA | – | – | 55.7 | 20.5
GGAGCACAUGAAUACAUGAGGAUCACCCAUGUCGAAUGAUAUGAGGAUAUGCAUCGGAAAACGAUGUAGAAGGCAUAGUGCUCC | – | – | 60 | 11.4
GUCAGCUCGUGAGGAUAUACAUGUGCUGGAUACAGCACUAUUAAGAUCACAUGAGGAUCACCCAUGUAGAAGGCACGAGCUGAU | 49.5 | 643 | – | –
GUCAGCUCGUGAGGAUAUACAACACUGCUUCGGCAAUGUAUUAAGAUCACAUGAGGAUCACCCAUGUAGAAGGCACGAGCUGAU | 9.99 | 164 | – | –
AAUUAAUUAAUACAUGAGGAUCACCCAUGUAAUUAUUAGAUCAAGGAUAUCAGCUCGUUUAGAGCUGAGAAGGUGAUCACAUGU | – | – | 373 | 109
GUGUACAGAGGAUAUAUAUGGGCAUGGAAACAUGCAACUUCACAUGAGGAUCACCCAUGUAGAAGGCUGUACAC | 27.3 | 182 | – | –
CGCCUGUGAGGAUAUCCAUCUGGAUCAGACUAGAUCCUGAUGGAGAAGGCACAUGAGGAUCACCCAUGUCGGCG | 23.1 | 22.4 | – | –
UAGAUGGGAGGAUAUGCGUAGAUGCGGAUUCGUGUGGUGCUACAUGAGGAUCACCCAUGUAGAAGGCCCGUCUU | 14.4 | 22 | – | –
UUAAAUCAUGUAGGAUAUGCAUGGCGAAGCUACGCAGAAGGACAUGAGGAUCACCCAUGUUAUAGCGUCUGAGUACAGAUGCAA | 79.6 | 268 | – | –
GGCGCAUUUGUGGCGUAUAGGUCGAAGGAUAUCACGUGCCGCCUAGUACAUGAGGAUCACCCAUGUGAGAAGGUCGAACUUAAC | 19.3 | 83.5 | – | –
UGUCGGAGCAGAGGAUAUUACAUGAGGAUCACCCAUGUAUGAACCAAUAGCUGGAAACAGCAAUGUAAGAAGGCUGCUCCGACA | 37.5 | 531 | – | –
AGGCGGAAAGUCAGGAUAUCUUGACCAAAGGGUUGAGAGAAGGGACAUGAGGAUCACCCAUGUGGCGACCGCCA | 37.5 | 67.9 | – | –
GAGUAGUUAAAAGGAUAUUGAUUAUUGUAGGAUCAAGAAGGUUUUAACAUGAGGAUCACCCAUGUAGGACUAUUCCUGUGAAAA | – | – | 15.6 | 12.7
